GPR7 antag: antagonists of human GPR7 (neuropeptides B/W receptor 1); inhibition, % at 4.4 µM; 1.1% of 290,000 active; GPR7-expressing cells, fluorescence antagonist assay; P48145; in the data active = inhibition above about 16%, passing the limit was not always enough;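 also: cells stimulated with the agonist NPW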
TRPML3 ag: activates the human TRPML3 channel. Q8TDD5. 0.29% of 220,000 active. HEK293 TRPML3-YFP, Fluo-8 calcium fluorescence; 100% = the carbachol control signal. activation, % at 3 µM;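 active = activation above its plate's cutoff, the mean activation of the plate's test wells plus 3 SD, cut at about 12% in these data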
Target sequence (Q8TDD5 whole entry, looked up): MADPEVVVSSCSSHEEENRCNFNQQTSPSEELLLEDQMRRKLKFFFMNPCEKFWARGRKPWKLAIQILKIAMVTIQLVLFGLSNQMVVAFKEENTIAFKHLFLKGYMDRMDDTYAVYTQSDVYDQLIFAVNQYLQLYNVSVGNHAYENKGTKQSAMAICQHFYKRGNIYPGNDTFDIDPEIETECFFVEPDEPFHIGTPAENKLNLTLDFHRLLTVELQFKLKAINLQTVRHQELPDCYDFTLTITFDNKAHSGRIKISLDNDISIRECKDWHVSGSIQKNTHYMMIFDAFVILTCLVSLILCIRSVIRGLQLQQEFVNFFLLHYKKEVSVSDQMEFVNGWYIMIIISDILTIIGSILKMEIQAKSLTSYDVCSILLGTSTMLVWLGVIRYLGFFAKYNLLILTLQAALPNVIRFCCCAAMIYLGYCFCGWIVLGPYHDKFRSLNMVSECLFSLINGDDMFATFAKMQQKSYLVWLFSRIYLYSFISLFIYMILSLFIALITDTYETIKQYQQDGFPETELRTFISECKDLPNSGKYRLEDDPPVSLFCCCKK
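Material: HEK293 cells stably carrying human TRPML3-YFP; compound dosing: single dose, 3 µM final nominal compound, 0.3% DMSO final; incubation: 1-h 37 °C dye load, 5-s basal, 120-s post-compound reads; technique: Fluo-8 intracellular calcium fluorescence, excitation 470-495 nm, emission 515-575 nm; read-out basis: percent activation from peak-to-basal fluorescence ratio, scaled between DMSO and carbachol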
CHO parental Ca: counter-screen: ATP calcium response change in parental CHO cells; parental CHO-K1, ATP-induced calcium, Fluo-8 fluorescence; inhibition, % at 5.6 µM; 0.63% of 330,000 active;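 active = inhibition above that plate's mean sample inhibition plus 3 SD, cut at about 26% in these data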
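Test system: untransfected parental CHO cell line. Compound: one dose, 5.6 µM nominal. Detection: intracellular calcium via Fluo-8 no-wash fluorescent dye. Measure: % inhibition. Benchmarks: ATP-challenged DMSO wells low, unchallenged DMSO wells high.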
OX1R antag-1: antagonists of human orexin 1 receptor; O43613; CHO/OX1R cells, Fluo-8 calcium fluorescence, orexin A; inhibition, % at 5 µM; 0.43% of 330,000 active; AID 434989;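 active = inhibition above its plate's threshold, mean inhibition of all tested compounds on the plate plus 3 SD, cut at about 37% in these data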
zfTRPN1 agonist: activates the zebrafish TRPN1 channel. HEK293 zebrafish TRPN1-YFP, Fluo-8 calcium fluorescence; 100% = response to 87 µM carbachol. 0.18% of 220,000 active. activation, % at 3 µM;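 active = activation above its plate's cutoff, the mean activation of test wells on that plate plus 3 SD, cut at about 19% in these data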
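Control set: carbachol 87 µM as high control, DMSO as low control; system: HEK293 stable line with zebrafish TRPN1-YFP; read-out: % activation versus carbachol response; detection: intracellular calcium fluorescence with Fluo-8; doses: single test compound dose, 3 µM nominal, 0.3% DMSO; schedule: dye 1 h 37 °C plus 30 min RT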
OX1R antag-2: blocks the human orexin 1 receptor; inhibition, % at 6.6 µM; O43613; 1.8% of 330,000 active; AID 485270; OX1R-expressing cells, FRET antagonist read-out; in the data active = inhibition mostly above about 38%, no sharp cut-off; inactive = mostly below about 40%
Each line names hits and unclear results; the compound was inactive in the other large screens. An excerpt weighted towards active compounds, which were near 3.2% of everything screened.

CCNc1c2c3c(cccc3n(C)c1=O)C(=O)c1ccccc1-2	TRPML3 ag 88, CHO parental Ca 69, OX1R antag-1 89, zfTRPN1 agonist 195
O=C1COc2ccc(S(=O)(=O)CCC(=O)N3CCN(c4cccc(C(F)(F)F)c4)CC3)cc2N1	CHO parental Ca 38 (no result: TRPML3 ag, zfTRPN1 agonist)
Cc1ccc(CN(C)C(=O)COC(=O)CSc2ccc([N+](=O)[O-])cc2)cc1	none (no result: GPR7 antag, TRPML3 ag, zfTRPN1 agonist)
Nc1ccc2c3c(cccc13)C(=O)N(c1ccccc1)C2=O	TRPML3 ag 111, zfTRPN1 agonist 125 (no result: CHO parental Ca, OX1R antag-1, OX1R antag-2)
CN(Cc1ccccc1Cl)C(=O)c1cc2ccccc2o1	none (no result: TRPML3 ag, zfTRPN1 agonist)
O=c1oc2c(-c3ccc([N+](=O)[O-])cc3)cc(O)cc2s1	none
CCc1ccc(NC(=O)Cn2nc(C(F)(F)F)c3c2CCC3)cc1	CHO parental Ca 40
COCCN(CCOC)C(=O)c1ccc(SCc2ccc(C)cc2)c([N+](=O)[O-])c1	none
Cc1nnc(NC(=O)c2sc3nc(-c4cccs4)cc(C(F)(F)F)c3c2N)s1	CHO parental Ca 42, OX1R antag-1 85
C/C(=N\Nc1cc(C)nc(-c2ccccc2O)n1)c1ccccc1O	none
CC(=O)N1CCN(C(=O)c2cc3ccccc3o2)CC1	none (no result: TRPML3 ag, zfTRPN1 agonist)
Cc1ccc(NC(=O)CSc2nc(N)cc(N)n2)cc1S(=O)(=O)N1CCOCC1	GPR7 antag 20
CC1=NN(c2ccccc2)C(=O)C1(C)[N+](=O)[O-] (centres undefined)	none
Cc1nc([N+](=O)[O-])nn1C12CC3CC(CC(Cl)(C3)C1)C2	none
C[C@@H](N)C(=O)NC[C@H]1CC[C@H](C(=O)N[C@@H](Cc2ccccc2)C(=O)O)CC1	none (no result: TRPML3 ag, CHO parental Ca, OX1R antag-1, zfTRPN1 agonist, OX1R antag-2)
O=[N+]([O-])c1ccc(-c2nnc3cccc(Cl)n23)cc1	OX1R antag-2 49 (no result: TRPML3 ag, zfTRPN1 agonist)
COc1ccc(-c2nnn(CC(=O)N(CCCN3CCOCC3)C(C(=O)NC3CCCC3)c3ccco3)n2)cc1 (centres undefined)	none
O=C1C2C3C=CC(CO)(O3)C2C(=O)N1c1ccc(-c2ccccc2)cc1 (centres undefined)	CHO parental Ca 61
O=C(/C=C/c1ccco1)N(Cc1ccccc1F)C1CCS(=O)(=O)C1 (centres undefined)	none (no result: TRPML3 ag, zfTRPN1 agonist)
N#CC1=C(N)Oc2cc(O)ccc2C1c1cccnc1 (centres undefined)	none
COc1ccccc1/C=C/C=N/n1c(-c2ccc(Cl)cc2)n[nH]c1=S	none
O=[N+]([O-])c1ccc(S(=O)(=O)c2cccc(C(F)(F)F)c2)nc1	CHO parental Ca 41 (no result: GPR7 antag, TRPML3 ag, zfTRPN1 agonist)
O=C(O)c1ccc2c3c(cccc13)C(=O)N(c1ccccc1)C2=O	OX1R antag-2 58
CCCCn1c(N)c(Sc2ccccc2)c(=O)[nH]c1=O	none
CC(C)c1ccc(NC(=O)NCc2cccnc2)cc1	none (no result: TRPML3 ag, zfTRPN1 agonist)
Cc1ccc(NC(=O)NC2CCCCC2)cc1Cl	none
CC(=O)Nc1ccc(S(=O)(=O)N2CCN(c3ncccn3)CC2)cc1	none (no result: TRPML3 ag, zfTRPN1 agonist)
Cc1cc(Cl)ccc1OC(C)C(=O)Nc1ccccc1N1CCOCC1 (centres undefined)	TRPML3 ag 177, zfTRPN1 agonist 46
O=C(NCCc1cn2ccccc2n1)C1CCCCC1	GPR7 antag 19
CCCCN(C(=O)c1ccc(-c2ccc([N+](=O)[O-])cc2)o1)c1c(N)n(CCCC)c(=O)[nH]c1=O	none (no result: GPR7 antag, TRPML3 ag, zfTRPN1 agonist)
CN(C)c1ccc(C(=O)c2ccc(N(C)C)c3ccccc23)cc1	CHO parental Ca 70.4, OX1R antag-2 55.2
Cc1occc1C(=O)NNC(=O)c1ccc(S(=O)(=O)N(C)C)cc1	none (no result: GPR7 antag, TRPML3 ag, zfTRPN1 agonist)
CN(C)c1ccc(-n2cc3c(=O)n(C)c(=O)n(C)c3c2)cc1	none
NC(=O)CN1CCOCCOCCOCCOCCOCC1	none
COc1cccc(C(=O)NC2CC3CCC(C2)N3Cc2ccccc2)c1 (centres undefined)	none (no result: TRPML3 ag, zfTRPN1 agonist)
Cc1ccc(C)c(S(=O)(=O)Nc2ccccc2C(=O)Nc2cc(C)on2)c1	OX1R antag-2 36
COc1ccc(OC)c(S(=O)(=O)Nc2ccccc2SC)c1	GPR7 antag 13.9
CCOCCCn1c(SCC(=O)NCc2ccc3c(c2)OCO3)nc2ccccc2c1=O	none
CC(=O)c1cccc(Nc2ncnc3ccc(Br)cc23)c1	OX1R antag-2 74 (no result: TRPML3 ag, zfTRPN1 agonist)
CC(C)n1cc(CN2CCCC(C(=O)Nc3ccccc3Oc3cccnc3)C2)cn1 (centres undefined)	none (no result: TRPML3 ag, zfTRPN1 agonist)
O=C1Nc2ccc(Br)cc2/C1=C/C1CC=CCC1 (centres undefined)	CHO parental Ca 32.7
